These results are taken from PMC7056570 (Molecular cancer therapeutics, 2019).

Data set [1] deals with silvestrol-resistant 697-R leukemic cells. Description: Cell proliferation of MDR1-overexpressing leukemic cells, 3 days. The settings on record: for sensitivity to MDR1 inhibition: 697-R versus 697 cells. In kind it is cell-based.
In data set [2] the test system is parental 697 leukemic cells. Description: Cell proliferation of parental leukemic cells, 3 days. It is filed as cell-based. The settings on record: 72 h, read-out: IC50 in 697 cells.
The next data set in a line: Toxicology study in dogs. It is filed as in vivo. The note with it: same protocol, same lab.
The conditions of data set [3]: cited from earlier work.
Data set [4] has as its system panel of MPNST, schwannoma, and meningioma cell lines. Description: Growth-inhibitory activity compared in the cell line panel. The note with it: all cell lines tested. It is filed as cell-based. Put shortly:
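Compounds were made up as 10-mM stocks in DMSO. Cell lines were authenticated by STR genotyping and confirmed mycoplasma-free. Proliferation was read by resazurin assay.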

The next data set has as its system STS26T MPNST cells. The data set is described as follows: Flow cytometry cell cycle analysis, STS26T. It is filed as cell-based, human. The settings on record: one- or two-IC50 doses, three days.
For the next data set, the system named is ST8814 MPNST cells. Description: Flow cytometry cell cycle analysis, ST8814. The settings on record: one- or two-IC50 doses, three days. It is filed as cell-based, human. On the technique in general: In flow cytometry, cells or beads pass a laser one at a time.

Broadly, the IC50 is the midpoint of a concentration-inhibition curve.

SMILES strings stand for the structures.

Consider `COC(=O)[C@H]1[C@@H](O)[C@@]2(O)c3c(OC)cc(O[C@@H]4O[C@@H]([C@H](O)CO)CO[C@H]4OC)cc3O[C@@]2(c2ccc(OC)cc2)[C@@H]1c1ccccc1` [Silvestrol, reference compound], for which the IC50 turned out to be 26 nM in data set [1] (MDR1, 72 h, read-out: IC50 in 697-R cells) and 3.5 nM in data set [2]. Besides, the “pulmonary toxicity in dogs” value in “Toxicology study in dogs” is “massive lung damage”. For the same molecule, in data set [3], the oral bioavailability is on record as less than 2%.
Turning to `COc1ccc([C@@]23Oc4cc(OC)cc(OC)c4[C@]2(O)[C@H](O)[C@H](C(N)=O)[C@H]3c2ccccc2)cc1` [Didesmethylrocaglamide], in data set [1], the “sensitivity to MDR1 inhibition” value is reported as “not sensitive to MDR1 inhibition”. For the same molecule, the IC50 in data set [2] is 3 nM. Also, in data set [4], the “potency relative to silvestrol” value is on record as ~ 2 fold. The G2/M fraction result in the data set with STS26T MPNST cells and in the data set on ST8814 MPNST cells was “marked increase in the G2/M fraction” each time.
As to `COc1ccc([C@@]23Oc4cc(OC)cc(OC)c4[C@]2(O)[C@H](O)[C@H](C(=O)N(C)C)[C@H]3c2ccccc2)cc1` [Rocaglamide], in data set [1], the “sensitivity to MDR1 inhibition” value is on record as “not sensitive to MDR1 inhibition”. In addition, the 50% inhibitory concentration (IC50) in data set [2] was determined as 8 nM. Moreover, the “pulmonary toxicity in dogs” value in “Toxicology study in dogs” is listed as “did not produce adverse pulmonary findings”. In addition, the G2/M fraction result with STS26T MPNST cells and in the data set with ST8814 MPNST cells was “marked increase in the G2/M fraction” throughout.
